# Results published in publication PMC3481545 (Biochemistry, 2012).
# Where a chain is given by its changes, count along the chain named. Names may count otherwise.
# B1: S107P: BMPR-II ECD naturally occurring single-amino-acid-substitution mutant S107P (protein)
# chain: ASQNQERLCAFKDPYQQDLGIGESRISHENGTILCSKGSTCYGLWEKSKGDINLVKQGCWSHIGDPQECHYEECVVTTTPPPIQNGTYRFCCCSTDLCNVNFTENFPPPDTTPLSPPHSFNRDET
# modifications: left off: TRX, N-terminal, cleaved | His6, C-terminal, state not stated
# B2: BMPR-II Wild type: human recombinant BMPR-II receptor extracellular domain (ECD), wild type, expressed in E. coli (protein)
# chain: B1 chain with P82S
# modifications: left off: TRX, N-terminal, cleaved | His6, C-terminal, state not stated
# B3: G47N: BMPR-II ECD naturally occurring single-amino-acid-substitution mutant G47N (protein)
# chain: B1 chain with G22N, P82S
# modifications: left off: TRX, N-terminal, cleaved | His6, C-terminal, state not stated
# B4: Y40P: BMPR-II ECD single-amino-acid-substitution mutant Y40P (protein)
# chain: B1 chain with Y15P, P82S
# modifications: left off: TRX, N-terminal, cleaved | His6, C-terminal, state not stated
# B5: Y40R: BMPR-II ECD single-amino-acid-substitution mutant Y40R (protein)
# chain: B1 chain with Y15R, P82S
# modifications: left off: TRX, N-terminal, cleaved | His6, C-terminal, state not stated
# B6: Y40G: BMPR-II ECD single-amino-acid-substitution mutant Y40G (protein)
# chain: B1 chain with Y15G, P82S
# modifications: left off: TRX, N-terminal, cleaved | His6, C-terminal, state not stated
# B7: Y40Q: BMPR-II ECD single-amino-acid-substitution mutant Y40Q (protein)
# chain: B1 chain with Y15Q, P82S
# modifications: left off: TRX, N-terminal, cleaved | His6, C-terminal, state not stated
# B8: ActR-IIB Wild type: human recombinant ActR-IIB receptor extracellular domain (ECD), wild type, expressed in E. coli (protein, UniProt Q13705 19-137, looked up)
# extracellular domain: SGRGEAETRECIYYNANWELERTNQSGLERCEGEQDKRLHCYASWRNSSGTIELVKKGCWLDDFNCYDRQECVATEENPQVYFCCCEGNFCNERFTHLPEAGGPEVTYEPPPTAPTLLT
# modifications: extracellular domain
# B9: BMP-7: Bone Morphogenetic Protein ligand provided by Stryker Biotech; BMPR-II ligand (protein)
# chain: STGSKQRSQNRSKTPKNQEALRMANVAENSSSDQRQACKKHELYVSFRDLGWQDWIIAPEGYAAYYCEGECAFPLNSYMNATNHAIVQTLVHFINPETVPKPCCAPTQLNAISVLYFDDSSNVILKKYRNMVVRACGCH
# Test system: not listed separately
# Test: bis-ANS fluorescence titration of receptor ECDs
# Type: binding
# Conditions: value in parenthesis
# Procedure, shortened: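 Receptor ECDs were expressed in E. coli as TRX/His-tag fusions, thrombin-cleaved, and purified (Ni-NTA, gel filtration, C18), then quantified by A280. bis-ANS was diluted from a 10 mM DMF stock into 50 mM Tris-HCl pH 7.5, 150 mM NaCl and titrated against fixed protein. Peak fluorescence versus dye concentration was fitted to a Hill equation for apparent K′, normalized to wild-type.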
row,"Relative K′ of bis-ANS (Hill Eq.), normalized to wild-type",Molecule
1,1.0,B1
2,1.0,B2
3,2.9,B3
4,1.8,B4
5,1.1,B5
6,0.3,B6
7,2.4,B7
8,1.0,B8

# Test system: not listed separately
# Test: Energy transfer
# Type: binding
# Conditions: value in parenthesis
# Procedure, shortened: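 Human receptor ECDs (wild-type, mutants, chimeras) were made as TRX/His-tag fusions in E. coli BL21(DE3), cut with thrombin, and purified by Ni-NTA, gel filtration and C18. Protein was quantified by A280. bis-ANS was diluted from a 10 mM DMF stock into 50 mM Tris-HCl pH 7.5, 150 mM NaCl. Tryptophan was excited at 295 nm, emission read 310–600 nm at 25°C, and K′ derived from energy transfer to bis-ANS, normalized to wild-type.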
row,"Relative K′ of bis-ANS (energy transfer), normalized to wild-type",Molecule
1,0.9,B1
2,1.0,B2
3,2.3,B3
4,1.6,B4
5,0.9,B5
6,0.6,B6
7,1.9,B7
8,1.0,B8

# Test system: BMP-7-stimulated OC promoter activity in fetal rat calvaria (FRC) cells
# Test: Osteocalcin promoter-Luciferase
# Type: cell-based
# Conditions: BMP-7 alone, 6 nM
# Procedure, shortened: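 Primary fetal rat calvaria cells were grown in αMEM+10% FBS and transfected with an OC promoter-luciferase plasmid via FuGENE 6 in OPTI medium with 8 U hyaluronidase. After 5 h, fresh medium was added overnight. Cells were then treated 24 h with 6 nM BMP-7, alone or with 20-fold molar excess soluble receptor ECD. Luciferase was read in lysates; mean±SEM of three independent measurements.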
row,Molecule,Stimulation of OC promoter activity beyond the empty plasmid control [fold]
1,B9,14
